The values that follow come from publication PMC2975716 (Journal of Lipid Research, 2010).

The target in data set [1] is T1, CETP (Homo sapiens, UniProt P11597).
T1 sequence (P11597 18-493): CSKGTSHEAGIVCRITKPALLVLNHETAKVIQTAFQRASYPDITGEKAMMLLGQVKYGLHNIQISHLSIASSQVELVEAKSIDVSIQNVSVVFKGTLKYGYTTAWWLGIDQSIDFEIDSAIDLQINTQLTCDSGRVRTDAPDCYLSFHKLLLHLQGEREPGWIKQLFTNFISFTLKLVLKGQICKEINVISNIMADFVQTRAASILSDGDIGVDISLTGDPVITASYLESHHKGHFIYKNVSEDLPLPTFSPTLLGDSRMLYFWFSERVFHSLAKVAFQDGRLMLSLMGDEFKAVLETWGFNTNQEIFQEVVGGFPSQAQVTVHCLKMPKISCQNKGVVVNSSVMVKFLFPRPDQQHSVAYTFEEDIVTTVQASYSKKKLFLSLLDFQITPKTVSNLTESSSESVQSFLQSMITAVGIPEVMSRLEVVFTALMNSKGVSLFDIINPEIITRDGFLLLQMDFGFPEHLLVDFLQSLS
Nature of the data set: Transfer of CE from HDL to LDL, scintillation proximity assay. The data set is classed as biochemical. A general note: In a scintillation proximity assay essentially only radioactivity close to the scintillant gives light.

In the next data set the target is T2, C13S CETP (Homo sapiens, UniProt P11597, C30S).
T2 sequence (P11597 18-493 C30S): T1 sequence (P11597 18-493) with C13S
Description: Transfer of CE from HDL to LDL, scintillation proximity assay, C13S mutant. The format is biochemical.

For data set [2], the target named is T1, CETP. The data set is classed as binding. Particulars: 25 µM unlabeled compound, coincubation.
Data set [3] addresses T1, CETP. The format is binding. Particulars: 25 µM unlabeled compound, […] label.
A further data set concerns Golden Syrian hamsters. Description: In vivo macrophage-to-feces RCT study. On the set-up: species or system Golden Syrian hamster. Particulars: dalcetrapib 100 mg/kg BID, torcetrapib 30 mg/kg QD, anacetrapib 30 mg/kg QD; for [3H]HDL / [3H]plasma: Day 3 after labeled macrophage injection; for [3H]HDL / [3H]plasma / Fecal [3H]total sterols / Fecal total radioactivity: mean ± SD; for Change in liver radioactivity compared with vehicle: day 10, data not shown; for Fecal [3H]total sterols: sum of [3H]neutral sterols and [3H]bile acids; for Fecal [3H]total sterols / Fecal total radioactivity: day 0-10; for Fecal total radioactivity: whole fecal homogenates.

For data set [4] the following is noted: cited from earlier work.
Data set [5] concerns the target T1, CETP. Description: CETP ELISA with different capture antibodies, in vitro addition to human plasma. Particulars: 0.01-10 µM. The method in brief:
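Test compound dilution series (0.01–10 µM) made in this plasma, held 3 h at 37°C, then assayed by JHC-1-capture/6/6-HRP and 6/2-capture/6/17-HRP ELISAs. Duplicates per donor (n = 14); mean with SD.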
(In an ELISA, binding on a coated surface is turned into a signal by an enzyme label.)

Data set [6] has as its target T1, CETP. Nature of the data set: CETP ELISA on plasma of healthy subjects after single oral 600 mg dalcetrapib. The format is in vivo. Particulars: 22 healthy volunteers.
Data set [7] concerns CETP-induced pre-β-HDL formation. Description: Quantification of pre-β-HDL by ELISA in incubated human plasma. Conditions: endogenous CETP only, 21 h at 37°C. The format is biochemical. In a few lines: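 Human plasma with endogenous CETP at 1.25 μg/ml, no rhCETP added, incubated 21 h at 37°C with or without test compound (0.1, 1, 3, 10 µM). Pre-β-HDL quantified by a pre-β1-selective ELISA. Dose effects assessed by ANCOVA with nested factor.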

For data set [8], the target named is T3, PLTP (Homo sapiens, UniProt P55058). Nature of the data set: PLTP activity. The data set is classed as biochemical. Particulars: concentrations up to 30 µM; data not shown.
T3 sequence (P55058 18-493, species assumed): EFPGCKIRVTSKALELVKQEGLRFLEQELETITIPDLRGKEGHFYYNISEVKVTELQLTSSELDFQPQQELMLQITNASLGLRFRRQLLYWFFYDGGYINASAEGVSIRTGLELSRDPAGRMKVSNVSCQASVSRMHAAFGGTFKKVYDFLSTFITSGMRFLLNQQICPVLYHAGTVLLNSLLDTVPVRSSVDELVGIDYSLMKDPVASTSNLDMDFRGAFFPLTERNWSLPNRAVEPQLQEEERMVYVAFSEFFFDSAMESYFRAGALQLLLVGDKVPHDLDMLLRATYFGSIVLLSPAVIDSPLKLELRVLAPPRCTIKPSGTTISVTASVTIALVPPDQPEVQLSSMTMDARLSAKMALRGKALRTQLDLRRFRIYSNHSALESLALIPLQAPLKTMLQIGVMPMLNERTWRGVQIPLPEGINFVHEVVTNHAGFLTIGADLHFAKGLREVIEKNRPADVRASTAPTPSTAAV
For data set [9], the target named is T1, CETP. Nature of the data set: SPR. The data set is classed as binding. Conditions: 5 µM, 60 s, before and after dalcetrapib-thiol injections.
Data set [10] deals with T3, PLTP. Conditions: concentrations up to 30 µM; cited from earlier work.
For the next data set, the system named is JHC-1. Nature of the data set: Binding to antibody JHC-1.
The format of data set [11] is in vivo, human. Conditions: healthy volunteers, single oral dose 600 mg dalcetrapib.
The mark [12] stands for this setting: read-out: IC50 for transfer of CE from HDL to LDL by rhCETP, mean ± SEM, CETP 0.5 µg/ml, 3 h at 37°C.
Where [13] appears, read: read-out: IC50 for transfer of CE from HDL to LDL by C13S CETP mutant, mean ± SEM, CETP 0.5 µg/ml, 3 h at 37°C.
Where [14] appears, read: human plasma of seven donors, 3 h at 37°C.

Changes are numbered by the printed parent chain. Where two headings read alike, the source gives them in different places. Marks after values point to notes of the source that are not given here.

For `CCC(CC)CC1(C(=O)Nc2ccccc2SSc2ccccc2NC(=O)C2(CC(CC)CC)CCCCC2)CCCCC1` [dalcetrapib-disulfide], the IC50 (usually the concentration needed to halve the response being measured) is 0.0352 ± 0.0028 µM at CETP [1] (setting [12]) and more than 100 µM at C13S CETP (setting [13]). Moreover, at CETP [2], the “Effect on binding of [14C]torcetrapib to immobilized rhCETP” value (“Effect on binding of [14C]torcetrapib” below) was “unaffected”.
Consider `COc1cc(F)c(C(C)C)cc1-c1ccc(C(F)(F)F)cc1CN1C(=O)O[C@H](c2cc(C(F)(F)F)cc(C(F)(F)F)c2)[C@@H]1C` [anacetrapib], for which, at CETP [2], the “Decrease in amount of [14C]torcetrapib bound to immobilized rhCETP” value is on record as 60%. Further, on CETP [3] (with 5 mM TCEP), the “Displacement of [14C]dalcetrapib-thiol bound to rhCETP” value was “neither torcetrapib nor anacetrapib affected”. In the data set on Golden Syrian hamsters, the “[3H]HDL” value is given as 0.34 ± 0.07^c kBq/ml, the “[3H]plasma” value was determined as 0.79 ± 0.11 kBq/ml, the “Change in liver radioactivity compared with vehicle” value (“Change in liver radioactivity” for short) is reported as −9.2% and the “Fecal [3H]total sterols” value was 9.7 ± 0.9 % of injected. Besides, the Fecal total radioactivity in the data set with Golden Syrian hamsters is on record as 13.2 ± 1.5 % of injected. For the same compound, the “Raise of plasma HDL-C in humans” value in data set [4] is listed as “up to 130%”.
On CETP [1], `CCC(CC)CC1(C(=O)Nc2ccccc2SC(=O)C(C)C)CCCCC1` [dalcetrapib] returned an IC50 of 0.205 ± 0.0963 µM. On C13S CETP, the IC50 is more than 100 µM. For the same compound, the “Effect on binding of [14C]torcetrapib” value on CETP [2] was “unaffected”. The “Displacement of [14C]dalcetrapib-thiol bound to rhCETP” value at CETP [3] (with 5 mM TCEP) was “displaced”. Further, at CETP [5] (human plasma in vitro), the “Concentration at which maximum decrease in JHC-1 epitope detection is reached” value is 0.5 µM and the “Concentration from which CETP detection by JHC-1 is decreased” value is not below 0.1 µM. On CETP [5] (setting [14]), the “Change in CETP epitope detection, ELISA with capture antibody 6/2” value is “no change in epitope detection”. Besides, on CETP [6], the “Change in CETP detection with 6/2 as capture antibody” value is given as “no change was detected”. The “Decrease in CETP detection by the JHC-1-based ELISA” value on CETP [6] (P < 0.001) worked out at 30%. Also, the “Increase in pre-β-HDL” value in [7] (1 µM, NS) stood at 4%. The “Increase in pre-β-HDL” value in data set [7] (3 µM, P < 0.05) was determined as 13%. Further, the “Increase in pre-β-HDL” value in [7] (10 µM, P < 0.01) came to 16%. In the data set on Golden Syrian hamsters, the “[3H]HDL” value is on record as 0.28 ± 0.04^c kBq/ml, the “[3H]plasma” value is 0.74 ± 0.05 kBq/ml, the “Change in liver radioactivity” value was −42.2% and the “Fecal [3H]total sterols” value is given as 12.5 ± 0.5^b % of injected. Further, the Fecal total radioactivity in the data set on Golden Syrian hamsters is 17.5 ± 0.5^c % of injected. Further, the “Effect on PLTP activity” value at PLTP [8] was “neither inhibit nor increase PLTP activity”. For the same compound, the “Raise of HDL-C in humans” value in data set [4] (dose of 600 mg) was “up to 36%”.
For `CCOC(=O)N1c2ccc(C(F)(F)F)cc2[C@@H](N(Cc2cc(C(F)(F)F)cc(C(F)(F)F)c2)C(=O)OC)C[C@H]1CC` [torcetrapib], the “Decrease in amount of [14C]torcetrapib bound to immobilized rhCETP” value at CETP [2] was determined as 82%. Also, at CETP [3] (with 5 mM TCEP), the “Displacement of [14C]dalcetrapib-thiol bound to rhCETP” value is “neither torcetrapib nor anacetrapib affected”. On CETP [5] (setting [14]), the “Change in CETP epitope detection, ELISA with capture antibody 6/2” value was “no change in epitope detection” and the “Change in CETP epitope detection, ELISA with capture antibody JHC-1” value is “did not change epitope detection”. In addition, in the data set with Golden Syrian hamsters, the “[3H]HDL” value is listed as 0.32 ± 0.07^c kBq/ml, the “[3H]plasma” value is on record as 0.77 ± 0.11 kBq/ml, the “Change in liver radioactivity” value is −28.1% and the “Fecal [3H]total sterols” value was 11.5 ± 0.5^b % of injected. Moreover, the Fecal total radioactivity in the data set on Golden Syrian hamsters was 16.5 ± 0.5^c % of injected. In addition, the “Binding to rhCETP following saturation of the dalcetrapib binding site (SPR)” value on CETP [9] was “remained unchanged”. Moreover, the “Effect on PLTP activity” value at PLTP [10] is “neither inhibit nor increase PLTP activity”. Also, in data set [4], the “Fecal sterol excretion in clinical studies” value was “not associated with an increase in fecal sterol excretion”.
Take `CCC(CC)CC1(C(=O)Nc2ccccc2S)CCCCC1` [dalcetrapib-thiol]: the IC50 at CETP [1] (setting [12]) is 0.0237 ± 0.0019 µM; on C13S CETP (setting [13]), more than 100 µM. The “Effect on binding of [14C]torcetrapib” value at CETP [2] is “only marginally decreased”. The “Displacement of [14C]dalcetrapib-thiol bound to rhCETP” value is given as “not observed” on CETP [3] (absence of TCEP, data not shown) and “did occur when TCEP was present” on CETP [3] (with 5 mM TCEP). In the data set with JHC-1, the “Binding to JHC-1” value is on record as “did not bind”. The “Maximum plasma dalcetrapib-thiol level” value in data set [11] was 628.7 ng/mL. The “Time of maximum plasma dalcetrapib-thiol level” value in data set [11] was determined as 4 h. The compound also showed a t1/2 in [11] (mean ± SD) of 25.5 ± 3.9 h.
